Assay outcomes (PubChem BioAssay)
Compounds with a hit are over-represented: about 1.3% of the library has one in this group of screens.
Arr AP2 block = inhibitors of beta-arrestin/AP2 binding, primary screen, biochemical, GPCR trafficking, flow cytometry. beta-arrestin 1 C-terminal peptide binding to AP2 beta2-adaptin appendage (human). FITC-arrestin peptide / GST-AP2 beads; AP2 beta2 appendage carries R879A mutation. inhibition, % at 10 µM. 340,000 tested, 0.31% active;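 active means inhibition above a set limit, near 3 SD of compounds lacking own fluorescence, cut at about 54% in these data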
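System: GST-AP2 R879A glutathione beads; medium: PBS, Tween 20 0.05%, BSA 0.1%; reagent: fluorescein-tagged arrestin peptide at 50 nM final; schedule: pre-incubation 12 min, peptide binding 1 h, room temperature; detection: flow cytometry, FL1 (488/535 nm); read-out: inhibition as reduced fluorescein signal on beads, percent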
PLCg1 inh = PLC-gamma1 enzyme inhibitors, primary screen, biochemical, fluorescence, purified enzyme. 1-phosphatidylinositol 4,5-bisphosphate phosphodiesterase gamma-1 (Homo sapiens), P19174. fluorogenic substrate. inhibition, % at 12.2 µM. 370,000 tested, 0.84% active
Target sequence (P19174 whole entry, looked up): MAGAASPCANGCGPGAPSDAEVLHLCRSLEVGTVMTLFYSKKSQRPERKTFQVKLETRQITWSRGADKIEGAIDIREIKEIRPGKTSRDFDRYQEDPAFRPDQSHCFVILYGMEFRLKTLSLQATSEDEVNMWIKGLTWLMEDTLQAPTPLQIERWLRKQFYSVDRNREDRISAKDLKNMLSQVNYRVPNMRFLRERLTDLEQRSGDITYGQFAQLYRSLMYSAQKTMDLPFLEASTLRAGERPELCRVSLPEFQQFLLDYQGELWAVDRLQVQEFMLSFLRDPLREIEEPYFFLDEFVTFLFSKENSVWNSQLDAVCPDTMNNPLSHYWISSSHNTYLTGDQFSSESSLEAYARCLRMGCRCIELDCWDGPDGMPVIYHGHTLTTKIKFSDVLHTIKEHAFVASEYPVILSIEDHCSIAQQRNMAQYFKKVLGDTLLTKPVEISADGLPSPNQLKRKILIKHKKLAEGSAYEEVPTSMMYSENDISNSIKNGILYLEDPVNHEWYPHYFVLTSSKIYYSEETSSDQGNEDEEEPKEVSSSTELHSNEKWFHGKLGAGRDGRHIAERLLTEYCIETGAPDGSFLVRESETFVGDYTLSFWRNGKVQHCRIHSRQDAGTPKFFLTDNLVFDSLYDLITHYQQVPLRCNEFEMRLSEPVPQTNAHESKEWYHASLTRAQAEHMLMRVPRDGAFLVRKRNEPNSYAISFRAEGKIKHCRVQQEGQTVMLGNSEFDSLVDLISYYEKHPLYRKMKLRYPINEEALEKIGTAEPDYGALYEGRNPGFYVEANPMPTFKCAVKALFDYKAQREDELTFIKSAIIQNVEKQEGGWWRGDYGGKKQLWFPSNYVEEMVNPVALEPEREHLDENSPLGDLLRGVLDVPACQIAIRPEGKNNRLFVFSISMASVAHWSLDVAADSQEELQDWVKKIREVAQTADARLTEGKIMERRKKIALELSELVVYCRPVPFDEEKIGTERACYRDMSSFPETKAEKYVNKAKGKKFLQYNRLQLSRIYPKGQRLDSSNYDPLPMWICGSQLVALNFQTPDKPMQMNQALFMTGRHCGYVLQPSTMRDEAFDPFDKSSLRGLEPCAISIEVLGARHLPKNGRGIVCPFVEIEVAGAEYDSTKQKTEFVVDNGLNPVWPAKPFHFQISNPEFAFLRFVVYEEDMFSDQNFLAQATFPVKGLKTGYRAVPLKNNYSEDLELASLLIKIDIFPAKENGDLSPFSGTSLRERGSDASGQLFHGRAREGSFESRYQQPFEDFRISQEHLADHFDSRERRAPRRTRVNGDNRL
NTR1 agonist = agonists of human NTR1, primary screen, imaging, U2OS cells, beta-arrestin-GFP, high content; activation, % at 20 µM; NTR1-U2OS beta-arrestin-GFP spot imaging, agonist mode; Neurotensin receptor type 1 (Homo sapiens), P30989; 330,000 tested, 0.17% active;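 active means activation at or above 40% of the spot to cytoplasm intensity ratio, with at least 20 cells analyzed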
PLC-beta3 inh = human PLC-beta3 inhibitors, primary screen, biochemical, fluorescence; 1-phosphatidylinositol 4,5-bisphosphate phosphodiesterase beta-3 (Homo sapiens), Q01970; Purified PLC-beta3, fluorogenic substrate; inhibition, % at 12.2 µM; 370,000 tested, 0.18% active; in the data active means inhibition above about 11%
PLCgamma1 ctr = PLC-gamma1 enzyme inhibitors, counter-screen for PLC-beta3 inhibitor project, biochemical, fluorescence; shares compounds with PLCg1 inh; purified PLC-gamma1, fluorogenic substrate; inhibition, % at 12.3 µM; 3,300 tested, 3.1% active
PLCbeta3 conf = PLC-beta3 inhibitor confirmation, biochemical, fluorescence, purified enzyme; shares compounds with PLCg1 inh; fluorogenic substrate fluorescence; inhibition, % at 12.3 µM; 3,300 tested, 1% active; AID 743261, 2014; in the data active means inhibition above about 11%
Each line names hits and unclear results; the compound was inactive in the other large screens (follow-up assays come after a bar, where shown). Unless noted, no stated cut-off is given here; in the data, active means inhibition above about 9.5%; inactive means the rest.

COc1ccc(NC(=O)c2cc(-c3ccc(OC)c(OC)c3)on2)cc1OC	PLCg1 inh 10.0 | PLCgamma1 ctr inactive | PLCbeta3 conf inactive
CCOC(=O)Cc1csc(NC(=S)NC(=O)CC(C)C)n1	none
COc1cc(C=Nn2c(-c3cc(C)[nH]n3)n[nH]c2=S)cc(Br)c1O	none (no result: Arr AP2 block, NTR1 agonist)
Cc1ccc2c(c1)N(CCCC(=O)N(C)Cc1ccccc1Cl)C(=O)CO2	none (no result: Arr AP2 block, NTR1 agonist)
O=C(O)c1cccc(-c2ccc(/C=c3/sc4nc5ccccc5n4c3=O)o2)c1	PLCg1 inh 18.1 | PLCgamma1 ctr inactive | PLCbeta3 conf inactive
N#C/C(=C\c1ccc(OCc2ccc(F)cc2)cc1)C(=O)Nc1cccc(C(=O)O)c1	PLCg1 inh 10 | PLCgamma1 ctr inactive | PLCbeta3 conf inactive
COC(=O)[C@]12C[C@H](CC(=O)N3CCCC3)C(=O)N(CCc3ccc(OC)c(OC)c3)C1=C[C@H](C(C)(C)C)O[C@@H]2C	none (no result: Arr AP2 block, NTR1 agonist)
Cc1cc(C)c(NC(=O)Nc2ccccc2)c(Cl)c1	PLC-beta3 inh 13.4 | PLCgamma1 ctr inactive | PLCbeta3 conf inactive
O=[N+]([O-])c1ccc(NCc2ccncc2)cc1	PLCg1 inh 12.7 | PLCgamma1 ctr inactive | PLCbeta3 conf inactive
Cc1ccc(C2CCC3(CCC(=O)N3CCOC(=O)Nc3ccc(Br)cc3)CC2)cc1 (stereo not drawn)	none (no result: Arr AP2 block, NTR1 agonist)
CC(C)n1ncc(C(N)=O)c1N	PLCg1 inh 9.8 | PLCgamma1 ctr inactive | PLCbeta3 conf inactive
O=C(Nc1c(-c2ccc(C(F)(F)F)cc2)nc2ncccn12)c1ccccc1	none (no result: Arr AP2 block, NTR1 agonist)
COC(=O)C1CN(Cc2cn(Cc3ccccc3)nn2)CCS(=O)(=O)N1Cc1ccc(C)cc1 (stereo not drawn)	none (no result: Arr AP2 block, NTR1 agonist)
COc1ccc(CS(=O)(=O)c2ncn[nH]2)cc1	PLCg1 inh 37 | PLCgamma1 ctr 20 | PLCbeta3 conf inactive
Cc1cc(NC(=O)CN2CCN(C/C=C/c3ccccc3)CC2)c([N+](=O)[O-])cc1C	PLCg1 inh 9.5 | PLCgamma1 ctr inactive | PLCbeta3 conf inactive
CC12CCC(=O)N1C(C(=O)OCC(=O)Nc1sccc1C#N)CS2 (stereo not drawn)	none
Cc1ccc(CN(C)C[C@H]2OCc3cnnn3CCCC(=O)N([C@H](C)CO)C[C@@H]2C)cc1	none (no result: Arr AP2 block, NTR1 agonist)
COc1ccc(C[C@H]2CN3C(=NC[C@@H]3C(C)C)N2CCNC(=O)CCC2CCCCC2)cc1	none
CCCOc1cccc(/C=N/NC(=O)c2csc(C)c2C)c1	PLCg1 inh 11 | PLCgamma1 ctr inactive | PLCbeta3 conf inactive
COc1ccc(OC)c(NC(=O)O[C@@H]2CC[C@@]34CCCN3C(=O)CCC[C@H]4C2)c1	none (no result: Arr AP2 block, NTR1 agonist)
CCOc1ccc(-n2c(COc3ccccc3)nnc2SCc2nc3ccccc3[nH]2)cc1	none (no result: Arr AP2 block, NTR1 agonist)
CC1(C(=O)Nc2ccc(F)cc2F)CCN1C(=O)Cc1ccccc1 (stereo not drawn)	PLCg1 inh 10.8 (no result: Arr AP2 block, NTR1 agonist) | PLCgamma1 ctr inactive | PLCbeta3 conf inactive
COc1cccc(NC(=O)Nc2cccc(C)n2)c1	none
O=C(CSCc1ccccc1)Nc1cccc(F)c1	PLCg1 inh 11 | PLCgamma1 ctr inactive | PLCbeta3 conf inactive
Cc1c(C(=O)N2CCCCC2)nnn1-c1nonc1N	PLCg1 inh 18.6 | PLCgamma1 ctr inactive | PLCbeta3 conf inactive
Cc1ccc(NC(=O)CSc2nc(C)cc(=O)[nH]2)c(C)c1	none (no result: Arr AP2 block, NTR1 agonist)
CC(=O)Nc1ccc(C2=NN(Cc3nnc(-c4ccccc4)o3)C(=O)SC2)cc1	PLCg1 inh 10.8 | PLCgamma1 ctr inactive | PLCbeta3 conf inactive
Nc1cc(S(=O)(=O)O)cc([N+](=O)[O-])c1O	PLCg1 inh 33 | PLCgamma1 ctr 64 | PLCbeta3 conf inactive
O=C1CS(=O)(=O)c2ccccc2N1	PLCg1 inh 24 | PLCgamma1 ctr 21 | PLCbeta3 conf inactive
COc1ccc(NC(=O)C2CCCN(S(C)(=O)=O)C2)cc1OC (stereo not drawn)	PLCg1 inh 10.1 | PLCgamma1 ctr inactive | PLCbeta3 conf inactive
Cc1cccc(S(=O)(=O)Nc2ccc3c(c2)OCCO3)c1	none
COc1ccccc1C(=O)N1CCC2CCN(C(=O)c3ccccc3)C2C1 (stereo not drawn)	none (no result: Arr AP2 block, NTR1 agonist)
Cc1cccc(-c2cccc3c4c([nH]c23)[C@@H]2C[C@H]3[C@@H](C(=O)N2CC4)[C@H](C)ON3C)c1	none (no result: Arr AP2 block, NTR1 agonist)
CCNC(=O)OCCN1C(=O)CCC12CCC(c1ccc(Cl)cc1)CC2 (stereo not drawn)	none (no result: Arr AP2 block, NTR1 agonist)
Cc1cc(C)cc(N(CC(=O)Nc2cc(C)ccc2C)S(=O)(=O)c2c(C)[nH]c(=O)[nH]c2=O)c1	PLCg1 inh 10.3 | PLCgamma1 ctr inactive | PLCbeta3 conf inactive
CSCC[C@H](NC(=O)OCc1ccccc1)C(=O)O	none
Cc1ccc(CSc2nnc(-c3cc(-c4ccc(F)cc4)n[nH]3)n2N)cc1	none (no result: Arr AP2 block, NTR1 agonist)
Cc1ccc(NC(=O)CSc2ccccc2)cc1S(=O)(=O)N1CCOCC1	PLCg1 inh 12 | PLCgamma1 ctr inactive | PLCbeta3 conf inactive
O=C(NCCCN1CCCC1=O)NC1CCCCC1	PLC-beta3 inh 11 | PLCgamma1 ctr inactive | PLCbeta3 conf inactive
Cc1cc(Nc2ccc(F)c(Cl)c2)n2nc(C)nc2n1	none
CC1(C(=O)NS(=O)(=O)c2cccs2)CCN1C(=O)c1cccc(F)c1 (stereo not drawn)	PLC-beta3 inh 14 (no result: Arr AP2 block, NTR1 agonist) | PLCgamma1 ctr inactive | PLCbeta3 conf inactive
OCC[C@H]1C[C@@H](O)[C@H](O)[C@@]2(CCc3ccccc3O2)O1	none
CCOC(=O)N1CCN(C(=O)C[C@H]2C(=O)N(CCCOC)C3=CCCCC[C@]32C(=O)OC)CC1	none (no result: Arr AP2 block, NTR1 agonist)
Cc1cc2ncn(S(=O)(=O)N3CCOCC3)c2cc1C	PLC-beta3 inh 14 | PLCgamma1 ctr inactive | PLCbeta3 conf inactive
Nc1ccc([N+](=O)[O-])cc1C(=O)NNC(=O)c1ccco1	PLCg1 inh 9.7 | PLCgamma1 ctr inactive | PLCbeta3 conf inactive
CC(=O)N1CCc2cc(S(=O)(=O)NCCC(=O)N(C)C3CCCCC3)ccc21	none (no result: Arr AP2 block, NTR1 agonist)
Cc1ccc(C(=O)OCc2c(C)noc2C)cc1NC(=O)c1ccco1	PLCg1 inh 11.4 | PLCgamma1 ctr inactive | PLCbeta3 conf inactive
CC(C)(C)c1ccccc1OCC(O)CN1CCN(c2ccccn2)CC1 (stereo not drawn)	PLCg1 inh 12 | PLCgamma1 ctr inactive | PLCbeta3 conf inactive
COc1ccc(S(=O)(=O)CCC(=O)NCCc2cccc(C)c2)cc1	PLCg1 inh 9.7 | PLCgamma1 ctr inactive | PLCbeta3 conf inactive
Cc1ccc(-c2nc3ccsc3c(=O)[nH]2)cc1	PLCg1 inh 10 | PLCgamma1 ctr inactive | PLCbeta3 conf inactive
Nc1ccc2c(c1)C(=O)C(=O)c1ccccc1-2	PLCg1 inh 53 | PLCgamma1 ctr 51 | PLCbeta3 conf inactive
